Assay [1] in a line: Growth inhibition of human SJCRH30 cells assessed as reduction in cell viability after 48 hrs by SRB assay. The format is functional. An outline of the steps:
(§1)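 Cells were kept in RPMI-1640 with 5% FBS and 50 μg/mL gentamicin at 37 °C and 5% CO2, and plated at 4,000–6,000 cells/well to adhere overnight. Compounds in DMSO (0.5% v/v final) went to triplicate wells for 48 h. Cells were fixed with 10% TCA, and time-0 plates were fixed at dosing. SRB absorbance was read at 560 nm, with GI50 fitted by non-linear regression for each experiment.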
Background: The SRB assay estimates cell density from bound dye.

Assay [2] can be described thus: Growth inhibition of human D283 cells assessed as reduction in cell viability after 48 hrs by SRB assay. Format: functional. The note with it: D283, 48 h. An outline of the steps:
(§2)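 Cells were grown in IMEM with 5% FBS and 25 μg/mL gentamicin at 37 °C and 5% CO2, then seeded at 4,000–6,000 cells/well overnight. DMSO solutions (0.5% v/v final) were added to triplicate wells for 48 h, and time-0 plates were fixed at addition. Fixation was with TCA; for D283, 20% TCA was added straight into the medium. SRB absorbance at 560 nm gave GI50 by non-linear regression.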

The subject of assay [3] is A673. The experiment in a line: Growth inhibition of human A673 cells assessed as reduction in cell viability after 48 hrs by SRB assay. Format: functional. Conditions: A673, 48 h. The essentials: as §1
The test system of a further assay is Hep293TT. The assay is described as follows: Growth inhibition of human Hep293TT cells assessed as reduction in cell viability after 48 hrs by SRB assay. Format: functional. An outline of the steps:
as §1

Assay [4] has as its target T1, Monocarboxylate transporter 1 (Homo sapiens) (UniProt P53985).
T1 sequence (whole entry): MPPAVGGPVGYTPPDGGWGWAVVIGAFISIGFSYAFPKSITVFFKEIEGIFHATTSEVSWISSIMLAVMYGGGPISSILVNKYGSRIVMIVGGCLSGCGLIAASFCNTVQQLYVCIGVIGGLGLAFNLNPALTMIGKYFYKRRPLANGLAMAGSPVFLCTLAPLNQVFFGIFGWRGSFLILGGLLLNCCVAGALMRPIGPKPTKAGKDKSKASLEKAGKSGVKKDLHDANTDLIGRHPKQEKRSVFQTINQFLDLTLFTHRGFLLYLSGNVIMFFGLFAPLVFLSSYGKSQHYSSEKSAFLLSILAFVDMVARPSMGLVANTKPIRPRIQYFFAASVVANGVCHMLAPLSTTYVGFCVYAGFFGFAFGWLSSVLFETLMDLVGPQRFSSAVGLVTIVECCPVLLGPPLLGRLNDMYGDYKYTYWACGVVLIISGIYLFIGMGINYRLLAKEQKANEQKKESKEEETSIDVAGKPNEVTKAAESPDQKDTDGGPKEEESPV
The experiment in a line: Inhibition of MCT1 in human A673 cells assessed as reduction in BrPA-induced cytotoxicity at 10 nM by SRB assay. The format is cell-based. The essentials: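 A-673 cells were grown in RPMI-1640 with 5% FBS. Test compound or AZD3965 was added 1 h before BrPA, with DMSO as the vehicle control. Viability was read by SRB staining after TCA fixation, with absorbance at 560 nm.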

In a further assay the test system is SK-ES1. The assay is described as follows: Growth inhibition of human SK-ES-1 cells assessed as reduction in cell viability after 48 hrs by SRB assay. Format: functional. The note with it: SK-ES1, 48 h. An outline of the steps: as §1
Another assay concerns D341 cell line. The assay is described as follows: Growth inhibition of human D341 cells assessed as reduction in cell viability after 48 hrs by SRB assay. Format: functional. Conditions: D341, 48 h. An outline of the steps:
as §2

Another assay has as its system Daoy. The experiment in a line: Growth inhibition of human DaOY cells assessed as reduction in cell viability up to 10 uM after 48 hrs by SRB assay. The format is functional, cell-based. The essentials: as §2
For a further assay, the system named is HCC1806. The experiment in a line: Growth inhibition of human HCC1806 cells assessed as reduction in cell viability up to 10 uM after 48 hrs by SRB assay. Format: functional, cell-based. An outline of the steps:
as §1

A further assay concerns HCT-15. The experiment in a line: Cytotoxicity against human HCT15 cells assessed as reduction in cell viability. Format: functional, cell-based.
The subject of a further assay is HeLa. The experiment in a line: Cytotoxicity against human HeLa cells assessed as reduction in cell viability. Format: functional, cell-based.
The test system of another assay is A2780. The assay is described as follows: Cytotoxicity against human A2780 cells assessed as reduction in cell viability. The format is functional, cell-based.
For assay [5], the system named is A673. The experiment in a line: Growth inhibition of human A673 cells assessed as reduction in cell viability up to 10 uM after 48 hrs by SRB assay. Format: functional, cell-based. An outline of the steps:
as §1

The text below walks through data of ChEMBL document CHEMBL4613254, “Using the Cancer Dependency Map to Identify the Mechanism of Action of a Cytotoxic Alkenyl Derivative from the Fruit of Choerospondias axillaris” (J Nat Prod, 2020).

Calls of active or inactive are those of the source. The calls are words filed in the database; no cut-off is given here.

For the compound `CCCC/C=C\CCCCCCCCCCC[C@H](O)Cc1cc(O)ccc1O`, the GI50 in assay [1] was 0.12 µM; in [2] it was 0.24 µM; in the assay with A673 [3], 0.32 µM; in the assay on Hep293TT, 0.7 µM.

Consider `CCCC/C=C\CCCCCCCCCCCc1cc2cc(O)ccc2o1`, for which the concentration for 50% growth inhibition (GI50) in assay [1] was above 10 µM; in assay [2] it was 0.07 µM; with A673 [3], 0.19 µM; with SK-ES1 it was 0.12 µM; in the assay on Hep293TT, above 10 µM; in the assay on D341 cell line, 0.02 µM. Further, the inhibition entry in assay [4] was “Active”. Moreover, the “growth inhibition (GI)” value in the assay with Daoy and in the assay with HCC1806 was “inactive” in each case.

On to `CCCC/C=C\CCCCCCCCCCC[C@@H]1C[C@]2(O)CC(=O)C[C@H](O1)[C@@H]2O`, for which the IC50 in the assay on HCT-15, with HeLa and in the assay on A2780 was 3 to 30 µM each time.

For `CCCC/C=C\CCCCCCCCCCC[C@H](O)C[C@]1(O)CC(=O)C=C[C@H]1O`, the concentration for 50% growth inhibition (GI50) in assay [1] came to 0.18 µM; in assay [2], 0.4 µM; with A673 [3], 0.58 µM; in the assay with Hep293TT, 0.39 µM.

On to `CCCC/C=C\CCCCCCCCC[C@H](O)Cc1cc(O)ccc1O`, for which the GI50 in [1] is 0.17 µM; in [2], 0.08 µM; in the assay with A673 [3], 0.16 µM; in the assay with Hep293TT it was 1.02 µM.

Take `CCCC/C=C\CCCCCCCCC[C@H](O)C[C@]1(O)CC(=O)C=C[C@H]1O`: the GI50 in assay [1] stood at 0.24 µM; in assay [2] it was 0.41 µM; with A673 [3], 0.65 µM; with Hep293TT, 0.5 µM.

As to `Cc1[nH]nc(C(F)(F)F)c1Cc1sc2c(c1C(=O)N1C[C@](C)(O)CO1)c(=O)n(C)c(=O)n2C(C)C`, the “growth inhibition (GI)” value in the assay on A673 [5] was “inactive”. Moreover, the inhibition result in assay [4] is “Active”.

What is called GI50 is the concentration giving 50% growth inhibition. One may read the IC50 as the concentration at which inhibition is half-maximal.
